Experimental data published in ChEMBL document CHEMBL5236549, “Discovery of 2-Sulfinyl-Diazabicyclooctane Derivatives, Potential Oral β-Lactamase Inhibitors for Infections Caused by Serine β-Lactamase-Producing Enterobacterales” (J Med Chem, 2021).

Legend:
Klebsiella pneumoniae [1] = assay: Antibacterial activity against Klebsiella pneumoniae ATCC SR201218 assessed as reduction in bacterial growth by measuring minimum […] concentration incubated for 16 to 24 hrs by CLSI based two-fold serial dilution method; type: functional; conditions: time 16-24 hrs
How it was run: (§1)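 MPC₁ by broth microdilution: twofold serial dilutions of inhibitor in cation-adjusted Mueller Hinton broth containing ceftibuten at 1 μg/mL. Inoculum about 5 × 10⁴ cfu/well final, set from OD625. Incubation at 35 °C for 16−20 h. […] N = 1.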

Escherichia coli [2] = assay: Antibacterial activity against Escherichia coli ATCC SR09613 assessed as reduction in bacterial growth by measuring minimum […] concentration incubated for 16 to 24 hrs by CLSI based two-fold serial dilution method; type: functional; conditions: time 16-24 hrs; how it was run: as §1
[3] = Inhibition of bacterial beta-lactamase CTX-M-15 using nitrocefin as substrate incubated for 20 mins; design: species or system Bacteria
[4] = Inhibition of bacterial beta-lactamase OXA-48 using nitrocefin as substrate incubated for 20 mins; design: species or system Bacteria
How it was run: (§2)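 Nitrocefin hydrolysis read by absorbance. Enzyme titrated to give about 0.2 absorbance change over the no-enzyme control. Enzyme added to nitrocefin (final 50 μg/mL) plus inhibitor, no preincubation, read after 20 min at 35 °C. IC50 is 50% reduction of hydrolysis. N = 1.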

Escherichia coli [5] = assay: Antibacterial activity against Escherichia coli ATCC SR34100 assessed as inhibition of bacterial growth incubated for 16 to 20 hrs by CLSI based two-fold serial dilution method
Escherichia coli [6] = assay: Antibacterial activity against Escherichia coli ATCC SR09613 assessed as inhibition of bacterial growth incubated for 16 to 20 hrs by CLSI based two-fold serial dilution method
[7] = Inhibition of bacterial beta-lactamase KPC-2 using nitrocefin as substrate incubated for 20 mins; design: species or system Bacteria; how it was run: as §2
Klebsiella pneumoniae [8] = assay: Antibacterial activity against Klebsiella pneumoniae ATCC BAA1705 assessed as reduction in bacterial growth by measuring minimum potentiating concentration incubated for 16 to 20 hrs by CLSI based two-fold serial dilution method; conditions: time 16-20 hrs
Klebsiella pneumoniae [9] = assay: Antibacterial activity against Klebsiella pneumoniae ATCC BAA1705 assessed as inhibition of bacterial growth incubated for 16 to 20 hrs by CLSI based two-fold serial dilution method
Escherichia coli [10] = assay: Antibacterial activity against Escherichia coli ATCC SR34100 assessed as reduction in bacterial growth by measuring minimum […] concentration incubated for 16 to 24 hrs by CLSI based two-fold serial dilution method; type: functional; conditions: time 16-24 hrs; how it was run: as §1
[11] = Inhibition of bacterial beta-lactamase CMY-2 using nitrocefin as substrate incubated for 20 mins; design: species or system Bacteria; how it was run: as §2
Klebsiella pneumoniae [12] = assay: Antibacterial activity against Klebsiella pneumoniae ATCC SR201218 assessed as inhibition of bacterial growth incubated for 16 to 20 hrs by CLSI based two-fold serial dilution method
[13] = Stability of the compound in phosphate buffer at pH 7.0 assessed as parent compound remaining at 40 degreeC measured after 16 hrs; type: physicochemical; conditions: read-out: Stability
How it was run: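 Compound held in pH 7.0 phosphate buffer at 40 °C for 16 h; amount remaining reported as %.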

[14] = Stability in rat serum assessed as compound remaining at 5 micromol/L incubated for 30 mins by LC-MS/MS analysis; type: ADME, cell-free; conditions: dose 5 µmol/L, read-out: Stability
How it was run: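 Pooled rat serum incubated with 5 μmol/L compound for 30 min at 37 °C, in duplicate; aliquot mixed with methanol, centrifuged, supernatant analysed by LC/MS/MS for % remaining.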

[15] = Total clearance in rat by LC-MS/MS analysis; type: ADME; conditions: in vivo
[16] = Oral bioavailability in monkey at 10 mg/kg by LC/MS/MS analysis; type: ADME, organism-based, Macaca mulatta; conditions: rhesus monkey, in vivo
How it was run: (§3)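 Plasma of the parent acid measured by LC/MS/MS (methanol precipitation, positive ESI, external standard); oral values follow prodrug dosing (rat fed, dog and monkey fasted). AUC from 0 h to last time point by linear trapezoid; F from oral AUC versus iv AUC of the parent. N = 2 (rat, dog), N = 3 (monkey, mouse).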

[17] = Tmax in monkey at 10 mg/kg,po by LC/MS/MS analysis; type: ADME, organism-based, Macaca mulatta; conditions: rhesus monkey, in vivo
[18] = Cmax in rat at 5 mg/kg,po by LC/MS/MS analysis; type: ADME, organism-based; design: dose 5 mg/kg, route po; conditions: in vivo; how it was run: as §3
[19] = AUC in rat at 5 mg/kg,po by LC/MS/MS analysis; type: ADME, organism-based; design: dose 5 mg/kg, route po; conditions: in vivo; how it was run: as §3
[20] = Oral bioavailability in dog at 10 mg/kg by LC/MS/MS analysis; type: ADME, organism-based, Canis lupus familiaris; conditions: in vivo; how it was run: as §3
[21] = Cmax in dog at 10 mg/kg,po by LC/MS/MS analysis; type: ADME, organism-based, Canis lupus familiaris; design: dose 10 mg/kg, route po; conditions: in vivo; how it was run: as §3
[22] = AUC in monkey at 10 mg/kg,po by LC/MS/MS analysis; type: ADME, organism-based, Macaca mulatta; design: dose 10 mg/kg, route po; conditions: rhesus monkey, in vivo; how it was run: as §3
[23] = Tmax in dog at 10 mg/kg,po by LC/MS/MS analysis; type: ADME, organism-based, Canis lupus familiaris; conditions: in vivo
[24] = Cmax in monkey at 10 mg/kg,po by LC/MS/MS analysis; type: ADME, organism-based, Macaca mulatta; design: dose 10 mg/kg, route po; conditions: rhesus monkey, in vivo; how it was run: as §3
[25] = Tmax in rat at 5 mg/kg,po by LC/MS/MS analysis; type: ADME, organism-based; conditions: in vivo
[26] = Oral bioavailability in rat at 5 mg/kg by LC/MS/MS analysis; type: ADME, organism-based; conditions: in vivo; how it was run: as §3
[27] = AUC in dog at 10 mg/kg,po by LC/MS/MS analysis; type: ADME, organism-based, Canis lupus familiaris; design: dose 10 mg/kg, route po; conditions: in vivo; how it was run: as §3

Row | SMILES | MPC (Klebsiella pneumoniae [1]) | MPC (Escherichia coli [2]) | IC50 [3] | MIC (Escherichia coli [5]) | MIC (Escherichia coli [6]) | IC50 [7] | MPC (Klebsiella pneumoniae [8]) | MIC (Klebsiella pneumoniae [9]) | MPC (Escherichia coli [10]) | IC50 [11] | MIC (Klebsiella pneumoniae [12]) | other results
1 | C[S@+]([O-])[C@@H]1CC[C@@H]2CN1C(=O)N2O[C@H](F)C(=O)[O-].[Na+] | 2 µg/mL | 0.5 µg/mL | 445 nM | 16 µg/mL | 32 µg/mL | 443 nM | 0.125 µg/mL | 32 µg/mL | 0.125 µg/mL | 655 nM | > 32 µg/mL | IC50 [4]: 32600 nM
2 | NS(=O)(=O)[C@@H]1CC[C@@H]2CN1C(=O)N2OC(F)(F)C(=O)O.[Na+] | – | – | 104 nM | – | – | 52 nM | – | – | – | 1340 nM | – | remaining at 16 h [13]: 55%; remaining at 0.5 h, 5 µM [14]: 39%; clearance [15]: 84.5 mL/min/kg
3 | NC(=O)/C(C[S@@+]([O-])[C@@H]1CC[C@@H]2CN1C(=O)N2O[C@H](F)C(=O)[O-])=N\O.[Na+] (stereo in doubt) | 32 µg/mL | 0.25 µg/mL | 70 nM | > 32 µg/mL | > 32 µg/mL | 132 nM | 2 µg/mL | > 32 µg/mL | 2 µg/mL | 143 nM | > 32 µg/mL | –
4 | Nc1ncc(C[S@@+]([O-])[C@@H]2CC[C@@H]3CN2C(=O)N3O[C@H](F)C(=O)[O-])s1.[Na+] | 4 µg/mL | 0.5 µg/mL | 10 nM | > 32 µg/mL | > 32 µg/mL | 88 nM | 0.25 µg/mL | > 32 µg/mL | 1 µg/mL | 41 nM | > 32 µg/mL | IC50 [4]: 981 nM
5 | CC(C)OC(=O)[C@@H](F)ON1C(=O)N2C[C@H]1CC[C@H]2[S@@+](C)[O-] | – | – | – | – | – | – | – | – | – | – | – | remaining at 16 h [13]: 56%; bioavailability [16]: 25.5%; Tmax [17]: 60 min; Cmax [18]: 1700 ng/mL; AUC [19]: 2090 ng·h/mL; bioavailability [20]: 48.1%; Cmax [21]: 7390 ng/mL; AUC [22]: 7060 ng·h/mL; Tmax [23]: 48 min; Cmax [24]: 4380 ng/mL; Tmax [25]: 30 min; bioavailability [26]: 67.6%; AUC [27]: 18400 ng·h/mL
6 | O=C([O-])[C@@H](F)ON1C(=O)N2C[C@H]1CC[C@H]2[S@+]([O-])CCCO.[Na+] | 2 µg/mL | 0.063 µg/mL | 10 nM | > 32 µg/mL | > 32 µg/mL | 38 nM | 0.5 µg/mL | > 32 µg/mL | 1 µg/mL | 39 nM | > 32 µg/mL | –
7 | C[S@@+]([O-])[C@@H]1CC[C@@H]2CN1C(=O)N2OC(F)(F)C(=O)[O-].[Na+] | – | – | 5 nM | – | – | 8 nM | – | – | – | 26 nM | – | remaining at 16 h [13]: 17%; clearance [15]: 289 mL/min/kg
8 | CC(=O)NCC[S@@+]([O-])[C@@H]1CC[C@@H]2CN1C(=O)N2O[C@H](F)C(=O)[O-].[Na+] | 8 µg/mL | 0.063 µg/mL | 101 nM | > 32 µg/mL | > 32 µg/mL | 7 nM | 0.25 µg/mL | > 32 µg/mL | 0.5 µg/mL | 101 nM | – | –
9 | O=C([O-])[C@@H](F)ON1C(=O)N2C[C@H]1CC[C@H]2[S@+]([O-])CCO.[Na+] | 2 µg/mL | 0.125 µg/mL | 16 nM | > 32 µg/mL | > 32 µg/mL | 36 nM | 1 µg/mL | – | 0.5 µg/mL | 57 nM | > 32 µg/mL | –
10 | NCC[S@@+]([O-])[C@@H]1CC[C@@H]2CN1C(=O)N2O[C@H](F)C(=O)O.O=C(O)C(F)(F)F | 4 µg/mL | 0.5 µg/mL | 159 nM | > 32 µg/mL | > 32 µg/mL | 69 nM | <0.031 µg/mL | > 32 µg/mL | 0.125 µg/mL | 431 nM | > 32 µg/mL | –
11 | O=C([O-])[C@@H](F)ON1C(=O)N2C[C@H]1CC[C@H]2[S@+]([O-])CF.[Na+] | 2 µg/mL | 0.25 µg/mL | 6 nM | 32 µg/mL | 32 µg/mL | 90 nM | 0.5 µg/mL | 32 µg/mL | 0.25 µg/mL | 113 nM | > 32 µg/mL | –
12 | Cc1nnc(C[S@@+]([O-])[C@@H]2CC[C@@H]3CN2C(=O)N3O[C@H](F)C(=O)[O-])o1.[Na+] | 4 µg/mL | 0.125 µg/mL | 24 nM | > 32 µg/mL | > 32 µg/mL | 16 nM | 1 µg/mL | > 32 µg/mL | 1 µg/mL | 36 nM | > 32 µg/mL | –
13 | N#CC[S@@+]([O-])[C@@H]1CC[C@@H]2CN1C(=O)N2O[C@H](F)C(=O)[O-].[Na+] | 2 µg/mL | 0.125 µg/mL | 7 nM | > 32 µg/mL | 32 µg/mL | 39 nM | <0.031 µg/mL | > 32 µg/mL | 0.25 µg/mL | 96 nM | > 32 µg/mL | –
14 | NS(=O)(=O)[C@@H]1CC[C@@H]2CN1C(=O)N2O[C@H](F)C(=O)[O-].[Na+] | – | – | 249 nM | – | – | 977 nM | – | – | – | 1110 nM | – | remaining at 16 h [13]: 91%; remaining at 0.5 h, 5 µM [14]: 78%; clearance [15]: 19.8 mL/min/kg
15 | NC(=O)OCC[S@@+]([O-])[C@@H]1CC[C@@H]2CN1C(=O)N2O[C@H](F)C(=O)[O-].[Na+] | 4 µg/mL | 0.125 µg/mL | 14 nM | > 32 µg/mL | > 32 µg/mL | 27 nM | 1 µg/mL | > 32 µg/mL | 1 µg/mL | 64 nM | > 32 µg/mL | –
16 | O=C([O-])[C@@H](F)ON1C(=O)N2C[C@H]1CC[C@H]2[S@+]([O-])C[C@@H](O)CO.[Na+] | 8 µg/mL | 0.125 µg/mL | 10 nM | > 32 µg/mL | > 32 µg/mL | 56 nM | 0.25 µg/mL | > 32 µg/mL | 1 µg/mL | 52 nM | > 32 µg/mL | –
17 | O=C([O-])[C@@H](F)ON1C(=O)N2C[C@H]1CC[C@H]2[S@+]([O-])Cc1c[nH]cn1.[Na+] | 4 µg/mL | 0.125 µg/mL | 8 nM | 32 µg/mL | > 32 µg/mL | 78 nM | 1 µg/mL | 32 µg/mL | 1 µg/mL | 59 nM | > 32 µg/mL | –
18 | NC(=O)C[S@@+]([O-])[C@@H]1CC[C@@H]2CN1C(=O)N2O[C@H](F)C(=O)[O-].[Na+] | 4 µg/mL | 0.125 µg/mL | 50 nM | 32 µg/mL | 32 µg/mL | 35 nM | 0.063 µg/mL | 32 µg/mL | 0.25 µg/mL | 57 nM | > 32 µg/mL | –
